Experimental data as given in PMC11143505 (Acta Pharmaceutica Sinica. B, 2024).

Key:
[1] = target: insulin receptor (Mus musculus, UniProt P15208); assay: Cell-based insulin receptor activation assay; settings: C2C12 cells, phospho-AKT (Ser473) HTRF; relative to native insulin = 100%
[2] = tested on: healthy C57BL/6 mice; assay: Hypoglycemia effect in fasted healthy mice; format: in vivo; settings: for number of mice died from hypoglycemia / dose at which mice started to suffer from notable hypoglycemia: n = 6
How it was run: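 Tail-vein glucose was read by glucose meter at 30 min and 1–6 h. Hypoglycaemic effect was the area above the glycaemic curve and below 3.3 mmol/L. Survival was recorded at 10 U/kg. One-way ANOVA with Tukey test.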

[3] = tested on: STZ-induced diabetic mice; assay: Glycemic control in STZ-induced type 1 diabetic mice with IPGTT; format: in vivo; settings: s.c.; for number of mice experiencing hypoglycemia within 4 h post-injection / time for blood glucose to drop to the normoglycemic range: n = 6; for time for blood glucose to drop to the normoglycemic range: fasted STZ diabetic mice; for response to the first glucose challenge (IPGTT): glucose 2 g/kg i.p. at 4.5 h
[4] = Pharmacokinetics; format: in vivo, mice; settings: n = 5; for delay of time to peak concentration: compared with insulin
[5] = Absorption and urine excretion of Cy7-labeled samples; format: in vivo, mice; settings: s.c., n = 3; for time at which fluorescence at the injected site was undetectable: live imaging
[6] = In vitro stability; format: physicochemical; settings: 1 mg/mL in PBS pH 7.4, 37 °C, 100 rpm, 80 h
[7] = Dynamic light scattering; format: physicochemical; settings: DLS in PBS, average of three measurements
[8] = tested on: diabetic mice; assay: Long-term efficacy in diabetic mice; format: in vivo; settings: for kidney Masson staining, amount of collagen fiber / kidney PAS staining: Day 14; for kidney H&E pathological features: Day 14, insulin 1 mg/kg, di-PEGylated insulin 3 mg/kg
How it was run: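 Diabetes was induced in C57BL/6 mice with STZ 50 mg/kg i.p. in 0.1 mol/L citrate pH 4.5 on 5 consecutive days; only mice with fasting glucose >16.7 mmol/L at 2 weeks were used. […] Serum glycated protein, CREA and BUN were measured by kit on Days 7 and 14. Day-14 kidneys were stained with H&E, PAS and Masson (200×). Dunnett-corrected ANOVA.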

[9] = tested on: healthy C57 mice; assay: Biosafety in healthy mice; format: in vivo; settings: 2 weeks daily; for blood cell counts: n = 5 or 6
How it was run: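 Body weight was recorded every 2 days. After two weeks, blood was collected and blood cell counts were run on an automated veterinary haematology analyser.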

[10] = diabetic mice, Iso-insulin ELISA

insulin receptor, sequence (P15208 28-748 limits assumed): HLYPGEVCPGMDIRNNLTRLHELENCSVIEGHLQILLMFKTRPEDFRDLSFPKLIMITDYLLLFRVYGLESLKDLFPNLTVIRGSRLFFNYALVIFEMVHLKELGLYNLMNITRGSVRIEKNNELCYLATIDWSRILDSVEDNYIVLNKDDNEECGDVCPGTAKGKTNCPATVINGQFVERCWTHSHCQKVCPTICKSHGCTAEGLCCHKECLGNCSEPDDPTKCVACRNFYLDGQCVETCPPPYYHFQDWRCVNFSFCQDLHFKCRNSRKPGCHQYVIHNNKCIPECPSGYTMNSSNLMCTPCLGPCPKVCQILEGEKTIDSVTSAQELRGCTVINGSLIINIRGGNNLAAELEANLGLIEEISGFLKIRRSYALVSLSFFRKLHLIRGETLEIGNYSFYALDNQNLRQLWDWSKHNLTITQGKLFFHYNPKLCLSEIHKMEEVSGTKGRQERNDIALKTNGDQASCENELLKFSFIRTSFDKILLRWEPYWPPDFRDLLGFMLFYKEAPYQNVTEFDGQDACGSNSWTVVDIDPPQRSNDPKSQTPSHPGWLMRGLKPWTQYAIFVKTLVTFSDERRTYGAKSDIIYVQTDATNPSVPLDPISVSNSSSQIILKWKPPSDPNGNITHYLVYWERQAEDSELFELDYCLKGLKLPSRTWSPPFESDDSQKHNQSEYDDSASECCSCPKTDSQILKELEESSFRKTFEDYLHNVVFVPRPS
insulin receptor, sequence (P15208 753-1372 partner limits assumed): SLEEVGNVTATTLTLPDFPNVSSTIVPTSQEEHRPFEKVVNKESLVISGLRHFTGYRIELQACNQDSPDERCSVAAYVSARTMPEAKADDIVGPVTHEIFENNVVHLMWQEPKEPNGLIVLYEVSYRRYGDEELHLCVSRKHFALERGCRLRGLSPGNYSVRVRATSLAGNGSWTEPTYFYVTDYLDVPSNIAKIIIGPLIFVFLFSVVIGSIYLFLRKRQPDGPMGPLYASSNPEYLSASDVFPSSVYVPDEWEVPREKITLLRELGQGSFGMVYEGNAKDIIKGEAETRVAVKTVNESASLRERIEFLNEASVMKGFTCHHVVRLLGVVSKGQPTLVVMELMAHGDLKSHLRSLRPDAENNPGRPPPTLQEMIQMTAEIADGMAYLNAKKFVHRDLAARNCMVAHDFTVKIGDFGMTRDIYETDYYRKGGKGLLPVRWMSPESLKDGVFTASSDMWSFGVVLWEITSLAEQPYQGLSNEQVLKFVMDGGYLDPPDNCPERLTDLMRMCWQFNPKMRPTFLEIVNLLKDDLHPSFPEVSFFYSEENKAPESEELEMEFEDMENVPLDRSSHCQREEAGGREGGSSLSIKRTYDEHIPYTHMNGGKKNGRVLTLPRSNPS

Row | Substance | Emax [1] [%] | number of mice experiencing hypoglycemia within 4 h post-injection ([3]; 5 U/kg, STZ diabetic mice) | delay of time to peak concentration [4, 10] | time at which fluorescence at the injected site was undetectable [5] [h] | hydrodynamic size [7] [nm] | kidney Masson staining, amount of collagen fiber [8] | kidney PAS staining [8] | kidney H&E pathological features [8] | blood cell counts [9] | number of mice died from hypoglycemia ([2]; s.c., 10 U/kg, healthy mice) | dose at which mice started to suffer from notable hypoglycemia ([2]; s.c., fasted healthy mice) [U/kg] | time for blood glucose to drop to the normoglycemic range ([3]; 5 U/kg) [min] | response to the first glucose challenge (IPGTT) ([3]; 5 U/kg) | also measured
1 | di-PEGylated insulin: insulin conjugated with two PEG chains (MW 5000) at Lys B29 and Gly A1 | 63.5 | no mice | approximately 1 h | 4 | 8.3 ± 1.1 | decreased | preserved glomerular basement membrane | somewhat attenuated | no noticeable change |  |  |  |  | hypoglycemia in healthy mice ([2]; s.c., 10 U/kg, fasted healthy mice, n = 6, threshold 3.3 mmol/L): didn't suffer from hypoglycemia; duration of blood glucose management after a single dose ([3]; 15 U/kg, STZ diabetic mice, three IPGTT 2 g/kg): over 13 h; time at which serum concentration was still detected [4, 10]: 12 h; time at which urine fluorescence signals could still be detected ([5]; Cy7 0.1 mg/kg): 12 h; change in transmittance after the assay [6]: less than 2%; glycated serum protein (GSP) level ([8]; 2-week treatment, 3 mg/kg daily, n = 6): markedly reduced
2 | insulin: Recombinant human insulin (26 U/mg) from Tonghua Dongbao Pharmaceutical [reference compound] | 100 | 5 |  |  | 4.1 ± 0.2 | decreased | thicker glomerular basement membrane and incomplete brush border | somewhat attenuated | no noticeable change | 4 | 2 | ≤ 30 | didn't show any efficacy in lowering blood glucose | time at which serum concentration was essentially undetectable ([4]; healthy mice, insulin ELISA): 4 h; fluorescence retention rate at the injected site ([5]; 4 h post-injection): 50%; time of maximum urine fluorescence signal ([5]; Cy7 0.1 mg/kg, IVIS imaging of urine): 2 h; time at which urine fluorescence was close to the background value ([5]; Cy7 0.1 mg/kg): 4 h; inflammatory cell infiltration in the skin at the injection site ([9]; H&E): No significant inflammatory cell infiltration
3 | mono-PEGylated insulin: insulin conjugated with one PEG chain (MW 5000) at Lys B29 | 95.7 | 4 | approximately 1 h | 4 |  |  |  |  |  | 5 | 2 | ≤ 30 | moderate efficacy but failed to lower blood glucose to normoglycemic levels | increase in maximum tolerated dose ([2]; healthy mice, from area under the hypoglycemia line, 10 U/kg vs 1 U/kg insulin): didn't show a significant improvement; response to the following two additional IPGTTs ([3]; 5 U/kg, glucose 2 g/kg i.p. at 7.5 and 10.5 h): didn't exhibit glucose-lowering effects
